Laboratory results reported in ChEMBL document CHEMBL1148488, “Design, synthesis, and evaluation of a liposaccharide drug delivery agent: application to the gastrointestinal absorption of gentamicin” (J Med Chem, 2004).

Legend:
Assay type in all cases: ADME, organism-based
Rattus norvegicus = test: Bioavailability in rat (dose 3 mg/kg i.v.); conditions: in vivo, iv
[1] = Oral bioavailability in rat (dose 60 mg/kg p.o.); conditions: in vivo
Outline: (§1)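 Cannulated male Sprague–Dawley rats (300–350 g), fasted 15 h, given 60 mg/kg by oral gavage under light O2/CO2 anaesthesia in 1 mL 5% DMSO/water at pH 8. Arterial plasma sampled 0–120 min and assayed by fluorescence polarization immunoassay. Cmax is observed; AUC0–120 is trapezoidal. F = AUCpo·dose_iv/(AUCiv·dose_po)×100, using iv 3 mg/kg. Mean ± SEM, 4–5 rats.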

[2] = Area under the curve at a concentration of 3 mg/kg in rats, intravenously; parameters: dose 3 mg/kg, route intravenous; conditions: rat, in vivo, iv, read-out: AUC 120 (converted)
Outline: (§2)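 Male Sprague–Dawley rats (300–350 g) with femoral artery cannula, dosed next day at 3 mg/kg in 0.3 mL heparinized saline via lateral tail vein. Arterial blood drawn at 0, 5, 10, 15, 30, 60, 90, 120 min, and plasma frozen at –70 °C. Gentamicin measured by fluorescence polarization immunoassay (LOD 0.30 μg/mL). Cmax is the observed value; AUC0–120 by linear trapezoidal rule. Mean ± SEM, 4–5 rats.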

[3] = Area under the curve at a concentration of 60 mg/kg perorally in rats along with control; parameters: dose 60 mg/kg, route oral; conditions: rat, in vivo, po, read-out: AUC 120 (converted); outline: as §1
[4] = Maximum plasma concentration at a concentration of 3 mg/kg in rats, intravenously; parameters: dose 3 mg/kg, route intravenous; conditions: rat, iv; outline: as §2
[5] = Maximum plasma concentration at a concentration of 60 mg/kg perorally in rats along with control; parameters: dose 60 mg/kg, route oral; conditions: rat, po; outline: as §1

| Structure (SMILES) | Bioavailabiility (Rattus norvegicus) | bioavailability ([1]; read-out: Bioavailabiility) | AUC [2] | AUC [3] | Cmax [4] | Cmax [5] | F (Rattus norvegicus) | bioavailability [1] |
| --- | --- | --- | --- | --- | --- | --- | --- | --- |
| CN[C@@H]1C(O)[C@H](O[C@@H]2C(O)C(O[C@H]3OC(CN)CCC3N)[C@@H](N)C[C@H]2N)OC[C@@H]1O.O=S(=O)(O)O (stereo partly drawn) | 100% | 1.4% | 4180 ng·h/mL | 1180 ng·h/mL | 8190 ng/mL | 770 ng/mL |  |  |
| CNC(C)C1CC[C@H](N)[C@@H](OC2[C@@H](O)[C@@H](O[C@H]3OC[C@H](O)[C@@H](NC)[C@@H]3O)[C@H](N)C[C@@H]2N)O1.O=S(=O)(O)O (stereo partly drawn) |  |  | 4180 ng·h/mL | 1180 ng·h/mL | 8190 ng/mL | 770 ng/mL | 100% | 1.4% |
| CN[C@@H]1[C@H](O)[C@H](O[C@H]2[C@H](N)C[C@H](N)C(O[C@H]3OC(C(C)N)CC[C@@H]3N)[C@H]2O)OC[C@@H]1O.O=S(=O)(O)O (stereo partly drawn) |  |  | 4180 ng·h/mL | 1180 ng·h/mL | 8190 ng/mL | 770 ng/mL | 100% | 1.4% |
